Holding throughout (format): functional
Assay [1] deals with Staphylococcus aureus. The assay can be described thus: Antibacterial activity against standard Staphylococcus aureus after 20 hrs by agar dilution method. Summed up:
(§1)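 Agar dilution MIC. The inoculum came from a seed culture in Sensitivity test broth. A 5 µl portion of a cell suspension of about 10^6 CFU/ml was inoculated onto Sensitivity disk agar supplemented with 5% horse blood. Plates were incubated at 37 °C for 20 h, then MIC was read.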
(In general: In agar dilution, organisms are placed on agar that contains the substance at set levels.)

For assay [2], the system named is Staphylococcus aureus. The assay is described as follows: Antibacterial activity against susceptible Staphylococcus aureus after 20 hrs by agar dilution method. Summed up: as §1
Assay [3] relates to Staphylococcus aureus. The assay is described as follows: Antibacterial activity against ermC-inducible resistant Staphylococcus aureus after 20 hrs by agar dilution method. Summed up: as §1
The test system of assay [4] is Staphylococcus aureus. The assay can be described thus: Antibacterial activity against ermB-inducible resistant Staphylococcus aureus after 20 hrs by agar dilution method. An outline of the steps:
as §1

In assay [5] the test system is Streptococcus pneumoniae. The assay is described as follows: Antibacterial activity against ermB-inducible resistant Streptococcus pneumoniae after 20 hrs by agar dilution method. An outline of the steps: (§2)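 Agar dilution MIC. Streptococcal strains were pre-cultured on blood agar plates. A 5 µl portion of a cell suspension of about 10^6 CFU/ml was inoculated onto Sensitivity disk agar supplemented with 5% horse blood. Plates were incubated at 37 °C for 20 h, then MIC was read.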

Assay [6] relates to Haemophilus influenzae. The assay is described as follows: Antibacterial activity against susceptible Haemophilus influenzae after 20 hrs by agar dilution method. Summed up: (§3)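 MIC by agar dilution. Strains grown on blood agar plates for seed culture. About 5 µl of a suspension of roughly 10^6 CFU/ml spotted onto Sensitivity disk agar with 5% horse blood. Plates incubated at 37 °C for 20 h, then MIC read.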

Assay [7] concerns Streptococcus pneumoniae. The assay can be described thus: Antibacterial activity against ermB-constitutive resistant Streptococcus pneumoniae after 20 hrs by agar dilution method. An outline of the steps: as §2
Assay [8] relates to Staphylococcus aureus. The assay can be described thus: Antibacterial activity against ermA-constitutive resistant Staphylococcus aureus after 20 hrs by agar dilution method. An outline of the steps: as §1
Assay [9] relates to Moraxella catarrhalis. The assay is described as follows: Antibacterial activity against standard Moraxella catarrhalis after 20 hrs by agar dilution method. An outline of the steps:
as §3

The subject of assay [10] is Streptococcus pyogenes. The assay can be described thus: Antibacterial activity against ermB-constitutive resistant Streptococcus pyogenes after 20 hrs by agar dilution method. Summed up:
as §2

Assay [11] relates to Streptococcus pneumoniae. The assay is described as follows: Antibacterial activity against susceptible Streptococcus pneumoniae after 20 hrs by agar dilution method. Summed up: as §3
Assay [12] deals with Streptococcus pyogenes. The assay is described as follows: Antibacterial activity against mefE efflux-resistant Streptococcus pyogenes after 20 hrs by agar dilution method. An outline of the steps:
as §2

Assay [13] relates to Streptococcus pneumoniae. The assay can be described thus: Antibacterial activity against mefE efflux-resistant Streptococcus pneumoniae after 20 hrs by agar dilution method. Summed up: as §2
Assay [14] has as its system Haemophilus influenzae. The assay is described as follows: Antibacterial activity against standard Haemophilus influenzae after 20 hrs by agar dilution method. Summed up:
as §3

In brackets after ≈: the same amount, converted by molar mass.

With `CCC(=O)O[C@@H]1CC(=O)O[C@H](C)C[C@H](O)[C@H](N(C)CCCc2ccncc2)/C=C/[C@H](OC(C)=O)[C@H](C)C[C@H](CC=O)[C@H](O[C@@H]2O[C@H](C)[C@@H](O)[C@H](N(C)C)[C@H]2O)[C@H]1OC`, the MIC was 0.78 µg/mL (≈ 0.949 µM) in assay [1]; 1.56 µg/mL (≈ 1.9 µM) in assay [2]; 1.56 µg/mL (≈ 1.9 µM) in [3]; 1.56 µg/mL (≈ 1.9 µM) in assay [4]; more than 100 µg/mL in [5]; 3.13 µg/mL (≈ 3.81 µM) in assay [6]. Besides, the MIC is more than 100 µg/mL in assay [7]; more than 100 µg/mL in assay [8]; 0.1 µg/mL (≈ 0.122 µM) in assay [9]; more than 100 µg/mL in assay [10]; 0.39 µg/mL (≈ 0.474 µM) in assay [11]; 6.25 µg/mL (≈ 7.6 µM) in assay [12]. Further, the MIC worked out at 1.56 µg/mL (≈ 1.9 µM) in [13] and 0.39 µg/mL (≈ 0.474 µM) in [14].

Take `CCC(=O)O[C@@H]1CC(=O)O[C@H](C)C[C@@H]2OC(=O)N[C@@H]2/C=C/[C@H](OC(C)=O)[C@H](C)C[C@H](CC=O)[C@H](O[C@@H]2O[C@H](C)[C@@H](O[C@H]3C[C@@](C)(O)[C@@H](OC(=O)CC)[C@H](C)O3)[C@H](N(C)C)[C@H]2O)[C@H]1OC`: the MIC in assay [1] is 0.39 µg/mL (≈ 0.426 µM); in [2], 0.39 µg/mL (≈ 0.426 µM); in assay [3], 0.78 µg/mL (≈ 0.852 µM); in assay [4], 0.39 µg/mL (≈ 0.426 µM); in [5], more than 100 µg/mL; in [6], 6.25 µg/mL (≈ 6.83 µM). Also, the MIC is more than 100 µg/mL in assay [7]; more than 100 µg/mL in assay [8]; 0.39 µg/mL (≈ 0.426 µM) in assay [9]; more than 100 µg/mL in [10]; 0.2 µg/mL (≈ 0.219 µM) in assay [11]; 0.2 µg/mL (≈ 0.219 µM) in assay [12]. Moreover, the MIC in assay [13] worked out at 0.2 µg/mL (≈ 0.219 µM); in [14] it was 0.78 µg/mL (≈ 0.852 µM).

For the compound `CCC(=O)O[C@@H]1CC(=O)O[C@H](C)C[C@H](O)[C@H](N(C)CCCc2ccncc2)/C=C/[C@H](OC(C)=O)[C@H](C)C[C@H](CC=O)[C@H](O[C@@H]2O[C@H](C)[C@@H](O[C@H]3C[C@@](C)(O)[C@@H](OC(=O)CC)[C@H](C)O3)[C@H](N(C)C)[C@H]2O)[C@H]1OC`, the MIC in [1] was 0.2 µg/mL (≈ 0.196 µM); in assay [2], 0.2 µg/mL (≈ 0.196 µM); in assay [3], 0.39 µg/mL (≈ 0.382 µM); in assay [4], 0.2 µg/mL (≈ 0.196 µM); in [5], more than 100 µg/mL; in [6], 12.5 µg/mL (≈ 12.2 µM). The MIC in assay [7] is more than 100 µg/mL; in assay [8] it was more than 100 µg/mL; in [9], 0.78 µg/mL (≈ 0.763 µM); in assay [10], more than 100 µg/mL; in assay [11] it was 0.05 µg/mL (≈ 0.0489 µM); in assay [12], 0.1 µg/mL (≈ 0.0978 µM). Moreover, the MIC in assay [13] came out at 0.1 µg/mL (≈ 0.0978 µM); in [14], 1.56 µg/mL (≈ 1.53 µM).

`CCC(=O)O[C@@H]1CC(=O)O[C@H](C)C/C=C/C=C/[C@H](OC(C)=O)[C@H](C)C[C@H](CC=O)[C@H](O[C@@H]2O[C@H](C)[C@@H](O[C@H]3C[C@@](C)(O)[C@@H](OC(=O)CC)[C@H](C)O3)[C@H](N(C)C)[C@H]2O)[C@H]1OC`: the MIC in [1] came out at 0.39 µg/mL (≈ 0.456 µM); in assay [2], 0.39 µg/mL (≈ 0.456 µM); in assay [3] it was 0.78 µg/mL (≈ 0.911 µM); in assay [4] it was 0.39 µg/mL (≈ 0.456 µM); in [5], 100 µg/mL (≈ 117 µM); in assay [6], 25 µg/mL (≈ 29.2 µM). Further, the MIC in [7] is more than 100 µg/mL; in [8] it was more than 100 µg/mL; in assay [9], 0.78 µg/mL (≈ 0.911 µM); in [10], more than 100 µg/mL; in assay [11] it was 0.2 µg/mL (≈ 0.234 µM); in assay [12], 0.39 µg/mL (≈ 0.456 µM). Moreover, the MIC was determined as 0.2 µg/mL (≈ 0.234 µM) in assay [13] and 3.13 µg/mL (≈ 3.66 µM) in assay [14].

In the case of `CCC(=O)O[C@@H]1CC(=O)O[C@H](C)C[C@@H]2OC(=O)N(Cc3ccccc3)[C@@H]2/C=C/[C@H](OC(C)=O)[C@H](C)C[C@H](CC=O)[C@H](O[C@@H]2O[C@H](C)[C@@H](O[C@H]3C[C@@](C)(O)[C@@H](OC(=O)CC)[C@H](C)O3)[C@H](N(C)C)[C@H]2O)[C@H]1OC`, the MIC was 0.39 µg/mL (≈ 0.388 µM) in [1]; 0.39 µg/mL (≈ 0.388 µM) in assay [2]; 0.78 µg/mL (≈ 0.776 µM) in [3]; 0.39 µg/mL (≈ 0.388 µM) in assay [4]; 100 µg/mL (≈ 99.5 µM) in [5]; 25 µg/mL (≈ 24.9 µM) in [6]. The MIC is more than 100 µg/mL in [7]; more than 100 µg/mL in [8]; 1.56 µg/mL (≈ 1.55 µM) in assay [9]; more than 100 µg/mL in [10]; 0.2 µg/mL (≈ 0.199 µM) in [11]; 0.2 µg/mL (≈ 0.199 µM) in [12]. Also, the MIC in assay [13] worked out at 0.2 µg/mL (≈ 0.199 µM); in assay [14], 3.13 µg/mL (≈ 3.11 µM).
